# Experimental data: article PMC5824357 (RNA, 2018)
# Ends that are not written are not given here. MBP = not defined here; MS2 = not defined here; HA = not defined here
# B1: Bam: Drosophila melanogaster Bag-of-marbles, Uniprot P22745, residues 1–442, variously tagged (protein)
# chain: MLNARDVCPEGNDDQQLDHNFKQMEEHLALMVEGNENEDPRKATCEYEDTNEDGATCTSGVLSEIQENFGRLRLCDVTAPLLEFHGLDCLQQIQKRSRHFAFDGSPAKKSRSGGVLVTGPKQKQLQKENVWNRKSKGSASADNIEKLPITIEKLHMIGLHGDCLEHNAVLRLMNLFRSLHDHLTADLGFSRQNSMPSDYLFDMPVKSTMPKSLNVRYQLQVLCTKVERFLVQQRRTLEANRHFDFEKYDECDKLLKGFASYLDNFKLLLKPKMRNRNGNSGSNADKFHTQRMERLLIGLRDWIKAAHLSVHVFNWEMDLEHRYSGAMTESHKSLNERAILLSGAELRAAEARGISAEDLFIAQRYKLGGPIYCVLEQHEFLSALIANPETYFPPSVVAICGPQKLGAVSMEQPSASEEEFEETEEVPSSPPRHTGRVPRFRS
# modifications: left off: MBP, N-terminal, kept
# How the values were obtained:
# [1] = tested on: β-globin-6xMS2bs reporter; test: Tethering assay in human HEK293T cells; type: cell-based; settings: MS2-HA-tagged, three independent experiments
# [2] = tested on: Dm NOT1-CN9BD–CAF40 complex; test: In vitro MBP pull-down, Dm CN9BD–CAF40; type: binding, Drosophila melanogaster; settings: MBP-tagged proteins, amylose resin, 50 mM HEPES pH 7.5, 200 mM NaCl, 2 mM DTT, 1 h; SDS-PAGE, Coomassie
# Method in brief: (§1)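 Proteins were expressed in E. coli BL21 (DE3) Star overnight at 20°C. Tethered-protein constructs carried an N-terminal MBP tag and were purified by amylose resin, anion exchange and gel filtration. MBP (20 µg, negative control) or MBP fusion (40 µg) was incubated 1 h with equimolar purified CCR4–NOT modules plus amylose resin. Beads were washed five times and eluted with 25 mM maltose. Eluates were TCA-precipitated and analysed by SDS-PAGE/Coomassie.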
# Hs CN9BD–CAF40 complex = test: In vitro MBP pull-down, human CN9BD–CAF40; type: binding; settings: MBP-tagged proteins, amylose resin, 50 mM HEPES pH 7.5, 200 mM NaCl, 2 mM DTT, 1 h; SDS-PAGE, Coomassie
# Method in brief: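 The Hs complex was MBP-NOT1-CN9BD (V1351–L1588) co-expressed in E. coli with His6-CAF40 (R19–E285), purified on amylose, tags removed by HRV3C, then heparin and gel filtration. MBP (20 µg, control) or MBP fusion (40 µg) was incubated 1 h with equimolar complex and amylose resin. Beads were washed five times, eluted with 25 mM maltose, TCA-precipitated and analysed by SDS-PAGE/Coomassie.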
# Hs CCR4-NOT subcomplexes = test: In vitro MBP pull-down, other Hs CCR4–NOT subcomplexes; type: binding, human; settings: NOT1-10-11 module, catalytic module, CD, NOT3 N-terminal coiled coil, MBP-tagged Bam, pH 7.5, 1 h
# Method in brief: as §1
# [3] = tested on: catalytic module (containing Hs CCR4a); test: In vitro MBP pull-down, Hs catalytic module; type: binding, human; settings: recombinant proteins
# [4] = tested on: Dm NOT1-CN9BD–CAF40 complex (containing CAF40 V186E or 2xMut); test: In vitro MBP pull-down, Dm CN9BD–CAF40 with CAF40 mutants; type: binding, Drosophila melanogaster; settings: MBP-tagged Bam, pH 7.5, 1 h
# Method in brief: as §1
# F-Luc-5BoxB mRNA [5] = test: Tethering assay in S2 cells, F-Luc-5BoxB reporter; type: cell-based, Drosophila melanogaster
# F-Luc-5BoxB-A95C7-HhR = test: Tethering assay in S2 cells, F-Luc-5BoxB-A95C7-HhR reporter; type: cell-based, Drosophila melanogaster
# F-Luc-5BoxB mRNA [6] = test: mRNA half-life in S2 cells after actinomycin D; type: cell-based, Drosophila melanogaster; settings: actinomycin D 5 µg/ml; northern blot
# Method in brief: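 S2 cells were Effectene-transfected with F-Luc-5BoxB reporter, R-Luc control and λN-HA-tagged test protein. Three days post-transfection they were treated with actinomycin D (5 µg/ml final) and collected at successive time points. Reporter mRNA remaining was measured by northern blotting of total RNA.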
# Dm CAF40 (GFP-tagged) = test: Coimmunoprecipitation in S2 cells, CAF40; type: binding, Drosophila melanogaster; settings: HA-tagged Bam, S2 cell lysates, RNaseA
# Dm CAF40 (V186E) = test: Coimmunoprecipitation in S2 cells, CAF40 V186E; type: binding, Drosophila melanogaster; settings: HA-tagged Bam, S2 cell lysates, RNaseA
# CCR4 (GFP-tagged) = test: Coimmunoprecipitation in S2 cells, CCR4; type: binding, Drosophila melanogaster; settings: HA-tagged Bam, S2 cell lysates, RNaseA
# NOT1 (GFP-tagged) = test: Coimmunoprecipitation in S2 cells, NOT1; type: binding, Drosophila melanogaster; settings: HA-tagged Bam, S2 cell lysates, RNaseA
# NOT2 (GFP-tagged) = test: Coimmunoprecipitation in S2 cells, NOT2; type: binding, Drosophila melanogaster; settings: HA-tagged Bam, S2 cell lysates, RNaseA
# NOT3 (GFP-tagged) = test: Coimmunoprecipitation in S2 cells, NOT3; type: binding, Drosophila melanogaster; settings: HA-tagged Bam, S2 cell lysates, RNaseA
# endogenous NOT1 = test: SBP pull-down in HEK293T cells, NOT1; type: binding, human
# Method in brief: (§2)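 HEK293T cells expressed V5-SBP-tagged full-length test protein, with V5-SBP-MBP as negative control. SBP pull-down from lysates was done in the presence of RNaseA. Input (1.5% of V5-SBP proteins, 1% of endogenous CCR4–NOT subunits) and bound fractions (10% and 30%, respectively) were analysed by western blotting with ECL detection.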
# endogenous NOT2 = test: SBP pull-down in HEK293T cells, NOT2; type: binding, human
# Method in brief: as §2
# endogenous NOT3 = test: SBP pull-down in HEK293T cells, NOT3; type: binding, human
# Method in brief: as §2
# endogenous CAF40 = test: SBP pull-down in HEK293T cells, CAF40; type: binding, human; settings: V5-SBP-tagged, wild-type HEK293T, RNaseA
# Method in brief: as §2
# HA-tagged CCR4 = test: SBP pull-down in HEK293T cells, CCR4; type: binding
# Method in brief: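 Control or CAF40-null HEK293T cells coexpressed HA-CCR4 with V5-SBP-tagged full-length test protein or V5-SBP-MBP negative control. SBP pull-down was done in lysates containing RNaseA. Input (1.5% V5-SBP proteins, 1% CCR4–NOT subunits) and bound (10% and 30%) fractions were western blotted with ECL detection.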
# [7] = V5-SBP-tagged, wild-type HEK293T, RNaseA
molecule,measurement,setting,value
"CBM alone fused to MBP: MS2-HA-MBP-Bam 13–36 ({MS2-HA-MBP}-DDQQLDHNFKQMEEHLALMVEGNE; reading uncertain; UniProt P22745 13-36, looked up, fragment)",degradation/repression of β-globin-6xMS2bs reporter,[1],as active as full-length Bam
B1,interaction in pull-down,[2],also interacted with the Dm CN9BD–CAF40 module
same,interaction in pull-down,Hs CN9BD–CAF40 complex,interacted only with the CN9BD–CAF40 module
same,interaction in pull-down with any other subcomplex,Hs CCR4-NOT subcomplexes,not with any other subcomplex
same,direct interaction with the catalytic module,[3],did not observe a direct interaction
same,displacement of CAF1-NOT1 subcomplex from CCR4a,[3],did not competitively displace the CAF1-NOT1 subcomplex from CCR4a
same,disruption of interaction by V186E substitution in CAF40,[4]; CAF40 V186E,sufficient to disrupt the interaction with Bam in vitro
same,disruption of interaction by 2xMut in CAF40,"[4]; CAF40 Y139D, G146W (2xMut)",sufficient to disrupt the interaction with Bam in vitro
same,tethering activity in CAF40-depleted cells,F-Luc-5BoxB mRNA [5]; CAF40 KD (∼10% of control levels),partially suppressed Bam activity
same,repression in CAF40-depleted cells complemented with CAF40 V186E,F-Luc-5BoxB mRNA [5]; CAF40 KD + CAF40 V186E,not by expression of the CAF40 V186E mutant
same,repression in CAF40-depleted cells complemented with wild-type CAF40,F-Luc-5BoxB mRNA [5]; CAF40 KD + wild-type CAF40,restored by transient expression of wild-type CAF40
same,F-Luc-5BoxB mRNA degradation in DCP2-depleted cells,"F-Luc-5BoxB mRNA [5]; DCP2 knockdown, DCP2 E361Q overexpressed",impaired
same,F-Luc activity in DCP2-depleted cells,"F-Luc-5BoxB mRNA [5]; DCP2 knockdown, DCP2 E361Q overexpressed, F-Luc activity",not restored
same,tethering activity in cells overexpressing CAF40 V186E,F-Luc-5BoxB mRNA [5]; GFP-CAF40 V186E overexpressed,suppressed in cells overexpressing the CAF40 V186E mutant
same,tethering activity in cells overexpressing CAF40 wild-type,F-Luc-5BoxB mRNA [5]; GFP-CAF40 wild-type overexpressed,not when CAF40 wild-type was overexpressed
same,F-Luc-5BoxB mRNA degradation after NOT1 depletion,F-Luc-5BoxB mRNA [5]; NOT1-depleted S2 cells,partially suppressed degradation of F-Luc-5BoxB mRNA
same,repression of deadenylation-resistant reporter,F-Luc-5BoxB-A95C7-HhR,repressed the expression of this reporter in S2 cells
same,mRNA half-life,F-Luc-5BoxB mRNA [6],shortening of the mRNA half-life
same,coimmunoprecipitation with CAF40,Dm CAF40 (GFP-tagged),"interacted with NOT1, NOT2, NOT3, CCR4, and CAF40"
same,coimmunoprecipitation with CAF40 V186E,Dm CAF40 (V186E),sufficient to abolish binding to full-length Bam in cell lysates
same,coimmunoprecipitation with CCR4,CCR4 (GFP-tagged),"interacted with NOT1, NOT2, NOT3, CCR4, and CAF40"
same,coimmunoprecipitation with NOT1,NOT1 (GFP-tagged),"interacted with NOT1, NOT2, NOT3, CCR4, and CAF40"
same,coimmunoprecipitation with NOT2,NOT2 (GFP-tagged),"interacted with NOT1, NOT2, NOT3, CCR4, and CAF40"
same,coimmunoprecipitation with NOT3,NOT3 (GFP-tagged),"interacted with NOT1, NOT2, NOT3, CCR4, and CAF40"
same,"pull-down of endogenous NOT1, CAF40-null cells",endogenous NOT1; CAF40-null HEK293T,"did not interact with endogenous NOT1, NOT2 and NOT3"
same,pull-down of endogenous NOT1,endogenous NOT1; [7],pulled down all of the tested subunits
same,"pull-down of endogenous NOT2, CAF40-null cells",endogenous NOT2; CAF40-null HEK293T,"did not interact with endogenous NOT1, NOT2 and NOT3"
same,pull-down of endogenous NOT2,endogenous NOT2; [7],pulled down all of the tested subunits
same,"pull-down of endogenous NOT3, CAF40-null cells",endogenous NOT3; CAF40-null HEK293T,"did not interact with endogenous NOT1, NOT2 and NOT3"
same,pull-down of endogenous NOT3,endogenous NOT3; [7],pulled down all of the tested subunits
same,pull-down of endogenous CAF40,endogenous CAF40,pulled down all of the tested subunits
same,"pull-down of HA-tagged CCR4, CAF40-null cells",HA-tagged CCR4; CAF40-null HEK293T,did not interact
same,pull-down of HA-tagged CCR4,HA-tagged CCR4; [7],as well as HA-tagged CCR4
